Test results published in ChEMBL document CHEMBL1122996, “Interactions of apomorphine with serum and tissue proteins” (J Med Chem, 1985).
“And” between values parts separate entries of the source, which are not always exact repeats. Equal values may be shown once.

What was measured:
Mus musculus [1] = species on record: Mus musculus; experiment: Radio activity accumulation in extractable reactivity in plasma (Excreatable reactivity) on day 1; type: functional
Method in brief: (§1)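 Male CD-1 mice (~35 g, n=10 per group) given apomorphine 30 mg/kg fortified with [3H]-apomorphine (0.153 mCi/kg) ip, either once or daily for 14 days. Sampled 24 h after the last dose: plasma from infraorbital sinus (extractable and nonextractable radioactivity) and brain regions (striatum, cerebellum, forebrain without striatum). Radioactivity expressed as µg apomorphine equivalent per mL or per g […].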

Sus scrofa [2] = species on record: Sus scrofa; experiment: Percentage binding to swine plasma proteins at 100 ug/mL concentration of the compound; type: cell-free
Mus musculus [3] = species on record: Mus musculus; experiment: Percentage of covalently bound total in cerebellum of mouse; type: functional
Method in brief: (§2)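 Male CD-1 mice (~35 g, n=10) given apomorphine 30 mg/kg with [3H]-apomorphine (0.153 mCi/kg) ip daily for 14 days, killed 24 h after the last dose. Plasma from infraorbital sinus; brain split into striatum, cerebellum, forebrain without striatum. Protein-bound radioactivity expressed as µg/g protein (albumin equivalent; plasma µg/mL) and as % of total tissue radioactivity.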

Mus musculus [4] = species on record: Mus musculus; experiment: Percentage of covalently bound total in plasma of mouse; type: functional; method in brief: as §2
Albumin [5] = biological target: T1, Albumin (Bos taurus, UniProt P02769); experiment: (§3) Covalent binding of compound to serum albumin after 1 hr when the level of [8,9-3H2]-1is 2.6 dpm *10e6; settings: cattle
Method in brief: (§4)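 BSA (32 mg) with 2 mg apomorphine HCl hemihydrate plus tritiated [8,9-3H2]apomorphine at the level stated, in pH 7.4 phosphate buffer, 2.1 mL total, incubated 1 h. Incubates were extracted twice with ethyl acetate. Protein-bound radioactivity was measured by LSC after one of three workups: perchloric acid precipitation with repeated trifluoroacetic acid-ethanol washes; Sephadex G-25 gel filtration in 1% sodium lauryl sulfate buffer; or 4-day dialysis.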

Mus musculus [6] = species on record: Mus musculus; experiment: Radio activity covalently bound to forebrain without striatum of mouse brain; type: functional; method in brief: as §2
Mus musculus [7] = species on record: Mus musculus; experiment: Ratio of accumulation of radioactivity from 14 to 1 day in cerebellum; type: functional
Method in brief: (§5)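 Male CD-1 mice (~35 g, 10 per group) received 1 at 30 mg/kg ip with [³H]-1 (0.153 mCi/kg), once or daily for 14 days, with free access to food and water. At 24 h after the last dose, plasma (infraorbital sinus), brain regions, kidney, liver and GI tract were taken for radioactivity counting. The accumulation ratio is radioactivity after 14 doses divided by radioactivity after 1 dose.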

Albumin [8] = biological target: T1, Albumin; experiment: Covalent binding of compound to serum albumin after 1 hr when the level of [8,9-3H2]-1is 2.6 dpm *10e6 expressed as mol of drug/mol of serum albumin; settings: cattle; method in brief: as §4
Mus musculus [9] = species on record: Mus musculus; experiment: Radio activity of [3H]-l in mice GI tract with its contents on day 1; type: functional, Gastrointestinal tract
Method in brief: (§6)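 Male CD-1 mice (~35 g, n=10 per group) received apomorphine 30 mg/kg with [3H]-apomorphine (0.153 mCi/kg) ip, once or daily for 14 days. Killed 24 h after the last dose; GI tract (with contents or washed with distilled water), liver and kidney (rinsed of blood) and skeletal tissue taken. Radioactivity given as % of total dose; skeletal tissue as % dose/g wet weight.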

Mus musculus [10] = species on record: Mus musculus; experiment: Radio activity of [3H]-l in washed mice GI tract on day 1; type: functional, Gastrointestinal tract; method in brief: as §6
Albumin [11] = biological target: T1, Albumin; experiment: Covalent binding of compound to serum albumin after 1 hr when the level of [8,9-3H2]-1is 2.7 dpm *10e6; settings: cattle; method in brief: as §4
Homo sapiens [12] = species on record: Homo sapiens; experiment: Percentage binding to human plasma proteins was determined by collecting HPLC eluate at 10.0 micro g/ml concentration of compound 1 in plasma; type: cell-free
Method in brief: (§7)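 Fresh plasma from fasted healthy human volunteers was spiked with 1-HCl plus [³H]-1 tracer. It was incubated 10 min at 37 °C and ultrafiltered through YMT membranes (1000g, 5 min, 37 °C). Ultrafiltrate was acidified with pH 3.0 acetate buffer containing carrier 1-HCl, argon-flushed and frozen at -15 °C. Phenyl-column HPLC was read by peak-eluate collection LSC, UV peak area, or radiochemical detection. % bound was calculated from total vs ultrafiltrate using a plasma water fraction of 0.93.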

Mus musculus [13] = species on record: Mus musculus; experiment: Radio activity of [3H]-l in mice liver on day 1; type: functional; method in brief: as §6
Homo sapiens [14] = species on record: Homo sapiens; experiment: Percentage binding to human plasma proteins was determined by measuring HPLC peak at 0.10 micro g/ml concentration of compound 1 in plasma; type: cell-free; method in brief: as §7
Mus musculus [15] = species on record: Mus musculus; experiment: Ratio of accumulation of radioactivity from 14 to 1 day in skeletal tissue (%dose/g of wet wt); type: functional; method in brief: as §5
Sus scrofa [16] = species on record: Sus scrofa; experiment: Percentage binding to swine plasma proteins at 5.0 ug/mL concentration of the compound; type: cell-free
Method in brief: (§8)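 Plasma came from male Sprague-Dawley rats (~450 g, ether, vena cava blood, lithium heparin) or from six mature female swine (jugular catheter, heparinized). It was spiked with 1-HCl (10 ng–50 µg/mL) containing 0.5 mCi/mL [³H]-1. Samples were ultrafiltered as for human plasma, and the ultrafiltrate was analysed by HPLC peak-collection LSC. N = 4.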

Albumin [17] = biological target: T1, Albumin; experiment: Covalent binding of compound to serum albumin after 1 hr when the level of [8,9-3H2]-1is 2.7 dpm *10e6 expressed as mol of drug/mol of serum albumin; settings: cattle; method in brief: as §4
Mus musculus [18] = species on record: Mus musculus; experiment: Ratio of accumulation of radioactivity from 14 to 1 day in kidney; type: functional; method in brief: as §5
Mus musculus [19] = species on record: Mus musculus; experiment: Radio activity covalently bound to plasma of mouse brain; type: functional; method in brief: as §2
Albumin [20] = biological target: T1, Albumin; experiment: Covalent binding of compound to serum albumin after 1 hr when the level of [8,9-3H2]-1is 2.3 dpm *10e6 expressed as mol of drug/mol of BSA; settings: cattle; method in brief: as §4
Albumin [21] = biological target: T1, Albumin; experiment: as §3; settings: cattle; method in brief: as §4; remark: listed apart in the source
Sus scrofa [22] = species on record: Sus scrofa; experiment: Percentage binding to swine plasma proteins at 0.10 ug/mL concentration of the compound; type: cell-free; method in brief: as §8
Sus scrofa [23] = species on record: Sus scrofa; experiment: Percentage binding to swine plasma proteins at 1.00 ug/mL concentration of the compound; type: cell-free; method in brief: as §8
Rattus norvegicus = species on record: Rattus norvegicus; experiment: Percentage binding to rat plasma proteins at 10.0 ug/mL concentration of the compound; type: cell-free; method in brief: as §8
Mus musculus [24] = species on record: Mus musculus; experiment: Radio activity accumulation in extractable reactivity in plasma brain (Excreatable reactivity) on 14 days; type: functional; method in brief: as §1
Homo sapiens [25] = species on record: Homo sapiens; experiment: Percentage binding to human plasma proteins was determined by measuring HPLC peak with radiochemical detection at 1.0 micro g/ml concentration in plasma; type: cell-free; method in brief: as §7
Mus musculus [26] = species on record: Mus musculus; experiment: Radio activity in skeletal tissue(% dose/g of wet wt) contents on day 1; type: functional; method in brief: as §6
Mus musculus [27] = species on record: Mus musculus; experiment: Radio activity of [3H]-l in mice kidney on day 1; type: functional; method in brief: as §6
Homo sapiens [28] = species on record: Homo sapiens; experiment: Percentage binding to human plasma proteins was determined by collecting HPLC eluate at 0.01 micro g/ml concentration of compound 1 in plasma; type: cell-free; method in brief: as §7
Mus musculus [29] = species on record: Mus musculus; experiment: Radio activity covalently bound to striatum of mouse brain; type: functional; method in brief: as §2
Homo sapiens [30] = species on record: Homo sapiens; experiment: Percentage binding to human plasma proteins was determined by measuring HPLC peak at 1.00 micro g/ml concentration in plasma; type: cell-free; method in brief: as §7
Mus musculus [31] = species on record: Mus musculus; experiment: Percentage of covalently bound total in striatum of mouse; type: functional; method in brief: as §2
Mus musculus [32] = species on record: Mus musculus; experiment: Ratio of accumulation of radioactivity from 14 to 1 day in liver; type: functional; method in brief: as §5
Mus musculus [33] = species on record: Mus musculus; experiment: Radio activity accumulation in plasma (Excreatable reactivity) on day 1; type: functional; method in brief: as §1

T1 sequence (P02769 whole entry): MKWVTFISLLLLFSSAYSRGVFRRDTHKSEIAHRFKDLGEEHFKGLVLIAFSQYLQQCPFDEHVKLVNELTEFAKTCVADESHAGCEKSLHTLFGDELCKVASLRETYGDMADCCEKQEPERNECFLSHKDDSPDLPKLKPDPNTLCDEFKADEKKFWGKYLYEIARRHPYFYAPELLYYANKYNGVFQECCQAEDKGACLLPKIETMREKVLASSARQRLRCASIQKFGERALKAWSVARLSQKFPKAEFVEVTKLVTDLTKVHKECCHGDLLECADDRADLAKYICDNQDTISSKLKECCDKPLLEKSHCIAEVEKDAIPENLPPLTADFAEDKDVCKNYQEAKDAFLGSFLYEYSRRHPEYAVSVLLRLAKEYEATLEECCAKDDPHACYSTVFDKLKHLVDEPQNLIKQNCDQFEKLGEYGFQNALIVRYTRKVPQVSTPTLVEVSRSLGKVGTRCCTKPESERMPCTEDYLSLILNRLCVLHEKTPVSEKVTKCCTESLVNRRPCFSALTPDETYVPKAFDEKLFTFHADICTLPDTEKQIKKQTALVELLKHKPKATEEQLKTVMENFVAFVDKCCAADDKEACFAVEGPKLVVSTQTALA

For `CN1CCc2cccc3c2[C@H]1Cc1ccc(O)c(O)c1-3` [APOMORPHINE], the Accumulation (Mus musculus [1]) was 0.561 µg/mL, the Binding (Sus scrofa [2]) was 85.7% and the Binding (Mus musculus [3]) was 1.71%. It also gave a Binding (Mus musculus [4]) of 2.88%, a Binding (Albumin [5]) of 9063 dpm mg-1 and a Binding (Mus musculus [6]) of 1.13 µg/g. The Ratio (Mus musculus [7]) was 2.9, the Binding (Albumin [8]) was 4 M of drug (M of BSA)-1 and 4.8 M of drug (M of BSA)-1 and 4.4 M of drug (M of BSA)-1 and the Amount (Mus musculus [9]) was 1.48%. The Amount (Mus musculus [10]) was 0.065%, the Binding (Albumin [11]) was 8465 dpm mg-1 and 12693 dpm mg-1 and the Binding (Homo sapiens [12]) was 95.3% and 96.9%. It also gave an Amount (Mus musculus [13]) of 0.38%, a Binding (Homo sapiens [14]) of 96.6% and a Ratio (Mus musculus [15]) of 1.6. The Binding (Sus scrofa [16]) was 90.4%, the Binding (Albumin [17]) was 4 M of drug (M of BSA)-1 and 5.9 M of drug (M of BSA)-1 and the Ratio (Mus musculus [18]) was 3.1. For the same compound, the Binding (Mus musculus [19]) was 0.68 µg/mL, the Binding (Albumin [20]) was 3.4 M of drug (M of BSA)-1 and the Binding (Albumin [21]) was 8238 dpm mg-1 and 9938 dpm mg-1. For the same compound, the Binding (Sus scrofa [22]) was 93%, the Binding (Sus scrofa [23]) was 93.5% and the Binding (Rattus norvegicus) was 90.7%. It also gave an Accumulation (Mus musculus [24]) of 1.42 µg/mL, a Binding (Homo sapiens [25]) of 94.9% and an Amount (Mus musculus [26]) of 0.245%. The Amount (Mus musculus [27]) was 0.107%, the Binding (Homo sapiens [28]) was 96.8% and the Binding (Mus musculus [29]) was 0.94 µg/g. It also gave a Binding (Homo sapiens [30]) of 96.6%, a Binding (Mus musculus [31]) of 1.65% and a Ratio (Mus musculus [32]) of 2.6. The Accumulation (Mus musculus [33]) was 0.561 µg/mL.
